The list is not random: actives were taken first. Their share in the collection is about 2.3%.
TRPC6 inhibitor: mouse TRPC6 channel inhibitors, primary screen, cell-based, HEK293, membrane potential dye | hit rate 1.1% among 310,000 | ACh-evoked depolarization; stronger effect = lower value | Short transient receptor potential channel 6 (Mus musculus), Q61143 | B-score at 10 µM | AID 2553, 2010;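 active means B-score under library mean minus 3 SD, initial fluorescence not abnormally high, positive integrated signal ratio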;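 further: B-score derived from integrated fluorescence ratio over the kinetic read; more negative B-score means stronger inhibition of depolarization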
TRPC4 agonist: activators of mouse TRPC4 channel, primary screen, Fluo4 calcium, HEK293 TRPC4beta/mu-opioid cells | Fluo4 calcium fluorescence; stronger effect = higher value | Short transient receptor potential channel 4 (Mus musculus), Q9QUQ5 | B-score at 10 µM | hit rate 0.49% among 310,000;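 active means B-score above 5 SD of library B-scores, and initial fluorescence ratio not above library mean plus 5 SD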;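 further: positive B-score marks a calcium rise read as TRPC4 activation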
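Material: HEK293 stable line with TRPC4beta plus mu-opioid receptor; technique: Fluo4 calcium-sensitive dye fluorescence, kinetic, 1 Hz baseline; timing: Fluo4 dye loading 45 min at room temperature, 110 s recording; controls: assay buffer as low control, maximal DAMGO as high control; read-out: integrated baseline-normalised fluorescence ratio, converted to per-well B score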
TRPC4 potent: positive allosteric modulators of TRPC4, primary screen, cell-based, mouse TRPC4beta, HEK293 mu-opioid, Fluo-4 calcium. AID 2227, 2009. Short transient receptor potential channel 4 (Mus musculus), Q9QUQ5. B-score at 10 µM. DAMGO EC20, Fluo-4 Ca2+ flux; stronger effect = higher value. hit rate 0.42% among 310,000;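 active means B-score of calcium response area above 5 SD of library B-scores, with initial fluorescence ratio within 5 SD of library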
TRPC4 block: inhibitors of mouse TRPC4 channel, primary screen, Fluo4 calcium, HEK293 TRPC4beta/mu-opioid cells. Short transient receptor potential channel 4 (Mus musculus), Q9QUQ5. DAMGO-evoked Fluo4 calcium flux; stronger effect = lower value. B-score at 10 µM. hit rate 0.39% among 300,000. AID 2247, 2010;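 active means B-score over 3 SD under the library average, no early fluorescence shift, positive overall ratio signal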
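System: stable TRPC4beta/mu-opioid receptor HEK293 cells; Dosing: single-point compound dosing; Measured by: Fluo4 Ca2+ flux fluorescence; Read-out basis: per-well B score of integrated baseline-normalized Fluo4 ratio.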
TRPC6 activator: mouse TRPC6 channel activators, primary screen, cell-based, HEK293, membrane potential dye | Short transient receptor potential channel 6 (Mus musculus), Q61143 | HEK293-TRPC6 membrane potential dye fluorescence; stronger effect = higher value | B-score at 10 µM | hit rate 0.13% among 310,000 | AID 2550, 2010;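 active means B-score of the integrated fluorescence ratio above library mean plus 3 SD, and starting fluorescence ratio within library mean plus 5 SD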;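 further: higher score means more depolarization so channel activation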
TRPC4 sel inh 2: second selectivity test of TRPC6 inhibitors: effect on mouse TRPC4 | HEK293 TRPC4/MOR, membrane potential dye fluorescence; channel activated by saturating DAMGO dose | hit rate 42% among 920 | inhibition, % at 10 µM | shares compounds with TRPC6 inhibitor | AID 2776;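 active means compounds whose fluorescence signal differed from control wells by over 3 SD, either direction, in both duplicate plates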
TRPC4 spec: mouse TRPC4 modulation by TRPC6 hits, confirmation, selectivity assay for TRPC6 inhibitor project, cell-based, HEK293 TRPC4/mu-opioid, membrane potential dye. shares compounds with TRPC6 inhibitor. membrane potential fluorescence. activity change, negative = inhibition, % at 10 µM. hit rate 61% among 920;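 active means rise or fall in signal beyond 3 SD of buffer-only wells in both replicate plates, either sign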;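 further: integrated kinetic ratio of fluorescence range over baseline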
HEK293 MPD ctr 2-1: nonspecific membrane potential effects, parental HEK293, confirmation, counter-screen for TRPC6 inhibitor project, cell-based, second counter screen; shares compounds with TRPC6 inhibitor; parental HEK293 membrane potential dye fluorescence; maximal acetylcholine challenge after compound addition; signal change vs control, % at 10 µM; hit rate 31% among 920; AID 2779, 2010;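 active means membrane potential signal moving either way by over 3 SD of the maximum-effect control, in both duplicate plates, meaning non-specific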
HEK293 MPD ctr-1: membrane potential modulation in parental HEK293, confirmation, counter-screen for TRPC6 inhibitor project, cell-based; membrane potential signal change, % at 10 µM; shares compounds with TRPC6 inhibitor; hit rate 60% among 920; AID 2780, 2010; parental HEK293 membrane potential dye fluorescence;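 active means membrane potential signal shifting up or down by more than 3 SD of buffer-only wells, on both duplicate plates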
HEK293 MPD ctr-2: parental HEK293 membrane potential modulation, confirmation, counter-screen for TRPC6 modulator project, cell-based. AID 488924, 2010. shares compounds with TRPC6 inhibitor. membrane potential dye fluorescence. hit rate 51% among 2,400. membrane potential signal change, % at 10 µM;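 active means membrane potential signal moves up or down beyond 5 SD from buffer-only wells, on both duplicate plates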
HEK293 MPD ctr 2-2: second counter-screen for TRPC6 modulators: effect in parental HEK293 cells; shares compounds with TRPC6 inhibitor; membrane potential dye fluorescence; after compound, maximal acetylcholine stimulation; inhibition, % at 10 µM; hit rate 14% among 2,400; AID 488926;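 active means membrane potential signal drops by more than 5 SD from the mean control signal, in both duplicate plates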
TRPC4/MOR mod: TRPC4 modulation by TRPC6 hit compounds, confirmation, selectivity assay for TRPC6 modulator project, cell-based, HEK293 TRPC4/mu-opioid, membrane potential dye, mouse | shares compounds with TRPC6 inhibitor | membrane potential fluorescence | percent change from control (negative = decrease, positive = increase), % at 10 µM | hit rate 69% among 2,400 | AID 488927, 2010;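 active means membrane potential signal moved up or down beyond 5 SD of buffer control wells, in both duplicate plates, actives on both sides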
TRPC4 ctr inh 2: second selectivity test of TRPC6 modulators against mouse TRPC4 | shares compounds with TRPC6 inhibitor | HEK293 TRPC4/mu-opioid, membrane potential dye fluorescence; stimulated with maximal-effect DAMGO | inhibition, % at 10 µM | hit rate 55% among 2,400 | AID 488928;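 active means drop in membrane potential signal beyond 5 SD of the control wells in both duplicate plates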;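 further: TRPC4 counter screen for TRPC6 hits run under conditions tuned for TRPC6 not TRPC4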
TRPC6 block conf: mouse TRPC6 channel inhibitors, confirmation, HEK293 cells, membrane potential dye, duplicate; inhibition, % at 10 µM; ACh-evoked depolarization; hit rate 43% among 3,300; AID 488960, 2010; shares compounds with TRPC6 inhibitor;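 active means fluorescence ratio falls more than 5 SD below the full-stimulation control mean, in both duplicate runs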;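 further: integrated fluorescence ratio of peak minus minimum over baseline after agonist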
TRPC6 act conf: mouse TRPC6 channel activators, confirmation, HEK293 cells, membrane potential dye, duplicate | shares compounds with TRPC6 inhibitor | HEK293-TRPC6 membrane potential dye fluorescence, FDSS | activation, % at 10 µM | hit rate 11% among 2,800;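 active means ratio signal rise beyond 5 SD above unstimulated control wells' mean, seen in both duplicate runs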
Large screens that a line does not name were inactive (follow-up assays come after a bar, where shown).

OC(CCN1CCOCC1)(c1ccc(Cl)cc1)C1CCCCC1 (stereo not given)	TRPC6 inhibitor -5.7 | HEK293 MPD ctr-2 149% | HEK293 MPD ctr 2-2 inactive | TRPC4/MOR mod 26% | TRPC4 ctr inh 2 45% | TRPC6 block conf 44% | TRPC6 act conf inactive
CCN(CC)CCNc1nc(-n2nc(C)cc2C)nc2sc3c(c12)CC(C)(C)OC3	TRPC6 inhibitor -6.3 | HEK293 MPD ctr-2 inactive | HEK293 MPD ctr 2-2 inactive | TRPC4/MOR mod inactive | TRPC4 ctr inh 2 40% | TRPC6 block conf inactive | TRPC6 act conf inactive
COC(=O)c1c(N)n(CCCN2CCOCC2)c2nc3ccccc3nc12	TRPC6 inhibitor -5.1 | HEK293 MPD ctr-2 -72% | HEK293 MPD ctr 2-2 inactive | TRPC4/MOR mod -16% | TRPC4 ctr inh 2 inactive | TRPC6 block conf inactive | TRPC6 act conf inactive
Cc1cc(N2CCOCC2)c2c(N)c(Br)cc(C)c2n1	TRPC6 inhibitor -5.1 | HEK293 MPD ctr-2 -301% | HEK293 MPD ctr 2-2 inactive | TRPC4/MOR mod -57% | TRPC4 ctr inh 2 42% | TRPC6 block conf inactive | TRPC6 act conf inactive
CCOc1ccc(/C=C/c2nc(C#N)c(NCCCN(C)C)o2)cc1	TRPC6 inhibitor -5.5 | HEK293 MPD ctr-2 inactive | HEK293 MPD ctr 2-2 inactive | TRPC4/MOR mod inactive | TRPC4 ctr inh 2 56% | TRPC6 block conf 38% | TRPC6 act conf inactive
CCC(C)NC(=O)c1ccc(C2SCC(=O)N2Cc2ccccc2)cc1 (stereo not given)	TRPC6 inhibitor -7.6 | TRPC4 sel inh 2 inactive | TRPC4 spec inactive | HEK293 MPD ctr 2-1 inactive | HEK293 MPD ctr-1 inactive | TRPC6 block conf inactive | TRPC6 act conf inactive
COCCNC(=O)COc1coc(CN2CCN(Cc3ccccc3)CC2)cc1=O	none

Screening data from PubChem BioAssay.
